ChEMBL document CHEMBL4043202, “Synthesis, pH dependent, plasma and enzymatic stability of bergenin prodrugs for potential use against rheumatoid arthritis” (Bioorg Med Chem, 2017)
≈ marks a conversion by molar mass, not a printed value.

Legend:
[1] = Distribution coefficient, log D of the compound in PBS/n-octanol at pH 7.4 at 25 degC by HPLC method; assay type: physicochemical
How it was run: (§1)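 Miniaturised shake-flask method: water/n-octanol for log P and PBS pH 7.4/n-octanol for log D, at 25 °C. Tubes were shaken overnight at 500 rpm and centrifuged at 16000 RCF for 20 min to separate the phases. Compound in each phase was quantified by reversed-phase C18 HPLC with the column at 37 °C. Run in triplicate.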

[2] = Partition coefficient, log P of the compound in water/n-octanol at pH 7.4 at 25 degC by HPLC method; assay type: physicochemical; how it was run: as §1
[3] = Stability in pH 6.8 SIF assessed as compound remaining level at 120 mg/mL incubated for 24 hrs at 37 degC by HPLC method
How it was run: (§2)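 SGF (pH 1.2) and SIF (pH 6.8) were prepared per USP 2000. Compound was incubated at 37 °C and sampled at 0 and 24 h. Samples were quenched with ice-cold acetonitrile and centrifuged. Prodrug and bergenin were measured by compound-specific isocratic RP-C8 HPLC-UV. Each analysis in triplicate.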

[4] = Stability in pH 1.2 SGF assessed as compound remaining level at 120 mg/mL incubated for 24 hrs at 37 degC by HPLC method; how it was run: as §2
[5] = Stability in pH 4.0 phosphate buffer assessed as compound remaining level at […] incubated for 24 hrs at 37 degC by HPLC method; assay type: physicochemical; conditions: for remaining at 24 h: pH 4.0 phosphate buffer, pH 4, read-out: Stability
[6] = Partition coefficient, log P of the compound in water/n-octanol at 25 degC by HPLC method; conditions: pH 7.4
Tumor necrosis factor = Tumor necrosis factor (Homo sapiens, UniProt P01375); assay: Inhibition of TNFalpha (unknown origin)
[7] = Solubility in water; assay type: physicochemical
[8] = Solubility in pH 5.0 buffer; assay type: physicochemical
[9] = Partition coefficient, log P of the compound; assay type: physicochemical; conditions: octanol/water; how it was run: as §1
[10] = Solubility in pH 3.0 buffer; assay type: physicochemical
Interleukin-6 = Interleukin-6 (Homo sapiens, UniProt P05231); assay: Inhibition of IL6 (unknown origin)
[11] = Solubility in pH 1.0 buffer; assay type: physicochemical

Chain of Tumor necrosis factor (P01375 whole entry): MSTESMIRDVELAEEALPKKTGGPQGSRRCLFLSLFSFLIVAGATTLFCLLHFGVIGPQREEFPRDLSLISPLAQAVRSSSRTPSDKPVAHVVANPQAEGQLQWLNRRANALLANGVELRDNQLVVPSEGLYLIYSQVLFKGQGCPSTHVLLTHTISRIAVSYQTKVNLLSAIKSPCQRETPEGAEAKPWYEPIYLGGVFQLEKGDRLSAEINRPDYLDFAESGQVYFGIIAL
Chain of Interleukin-6 (P05231 whole entry): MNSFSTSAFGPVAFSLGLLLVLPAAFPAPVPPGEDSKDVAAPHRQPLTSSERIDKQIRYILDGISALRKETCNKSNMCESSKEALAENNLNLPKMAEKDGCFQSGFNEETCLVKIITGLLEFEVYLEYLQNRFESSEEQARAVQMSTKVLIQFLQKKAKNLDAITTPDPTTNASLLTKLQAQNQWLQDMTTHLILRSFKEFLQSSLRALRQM

Structure (SMILES)	logD [1]	logP [2]	Stability [3] [%]	Stability [4] [%]	remaining at 24 h [5] [%]	other results
CCCCCCCC(=O)OC[C@H]1O[C@H]2c3c(cc(OC(=O)CCCCCCC)c(OC)c3OC(=O)CCCCCCC)C(=O)O[C@@H]2[C@@H](OC(=O)CCCCCCC)[C@@H]1OC(=O)CCCCCCC	6.11	6.011	–	–	–	–
COc1c(OC(=O)c2ccc([N+](=O)[O-])cc2)cc2c(c1O)[C@@H]1O[C@H](COC(=O)c3ccc([N+](=O)[O-])cc3)[C@@H](O)[C@H](O)[C@H]1OC2=O	2.65	2.508	59.5	91.6	45	–
COc1c(OC(=O)c2c(Cl)cc(Cl)cc2Cl)cc2c(c1O)[C@@H]1O[C@H](COC(=O)c3c(Cl)cc(Cl)cc3Cl)[C@@H](O)[C@H](O)[C@H]1OC2=O	3.89	3.693	87.5	86.5	76	–
COc1c(OC(=O)CC(C)C)cc2c(c1OC(=O)CC(C)C)[C@@H]1O[C@H](COC(=O)CC(C)C)[C@@H](OC(=O)CC(C)C)[C@H](OC(=O)CC(C)C)[C@H]1OC2=O	6.45	6.358	–	–	–	–
COc1c(OCc2ccccc2)cc2c(c1OCc1ccccc1)[C@@H]1O[C@H](CO)[C@@H](O)[C@H](O)[C@H]1OC2=O	1.98	–	90.5	68.8	52.4	logP [6]: 1.965
CCCCCC(=O)OC[C@H]1O[C@H]2c3c(cc(OC(=O)CCCCC)c(OC)c3OC(=O)CCCCC)C(=O)O[C@@H]2[C@@H](OC(=O)CCCCC)[C@@H]1OC(=O)CCCCC	6.06	5.967	–	–	–	–
COc1c(OC(=O)c2ccccc2)cc2c(c1OC(=O)c1ccccc1)[C@@H]1O[C@H](COC(=O)c3ccccc3)[C@@H](O)[C@H](O)[C@H]1OC2=O	1.77	2.553	–	–	–	–
COc1c(OC(C)=O)cc2c(c1O)[C@@H]1O[C@H](COC(C)=O)[C@@H](O)[C@H](O)[C@H]1OC2=O	-1.06	-0.494	–	–	–	–
COc1c(OC(=O)c2ccccc2C)cc2c(c1OC(=O)c1ccccc1C)[C@@H]1O[C@H](COC(=O)c3ccccc3C)[C@@H](OC(=O)c3ccccc3C)[C@H](O)[C@H]1OC2=O	1.61	1.751	–	–	–	–
CCCCOc1cc2c(c(OCCCC)c1OC)[C@@H]1O[C@H](CO)[C@@H](O)[C@H](O)[C@H]1OC2=O	2.83	–	–	–	–	logP [6]: 2.495
COc1c(OC(C)=O)cc2c(c1OC(C)=O)[C@@H]1O[C@H](COC(C)=O)[C@@H](OC(C)=O)[C@H](OC(C)=O)[C@H]1OC2=O [BERGENIN PENTAACETATE]	0.516	1.155	100	99.1	119	–
COc1c(OC(C)=O)cc2c(c1OC(C)=O)[C@@H]1O[C@H](COC(C)=O)[C@@H](OC(C)=O)[C@H](O)[C@H]1OC2=O	0.429	1.181	41.8	92.3	–	Stability ([5]; buffer, pH 4, 24 h): 122.03%
COc1c(OC(=O)c2ccc(C(C)(C)C)cc2)cc2c(c1OC(=O)c1ccc(C(C)(C)C)cc1)[C@@H]1O[C@H](COC(=O)c3ccc(C(C)(C)C)cc3)[C@@H](O)[C@H](O)[C@H]1OC2=O	0.552	0.599	93.5	106	95	–
COc1c(OC(=O)c2ccc(C(C)(C)C)cc2)cc2c(c1OC(=O)c1ccc(C(C)(C)C)cc1)[C@@H]1O[C@H](COC(=O)c3ccc(C(C)(C)C)cc3)[C@@H](OC(=O)c3ccc(C(C)(C)C)cc3)[C@H](OC(=O)c3ccc(C(C)(C)C)cc3)[C@H]1OC2=O	0.162	0.771	86.1	109	104	–
COc1c(O)cc2c(c1O)[C@@H]1O[C@H](COC(=O)c3ccc([N+](=O)[O-])cc3)[C@@H](O)[C@H](O)[C@H]1OC2=O	1.53	1.563	–	–	–	–
COc1c(OC(=O)c2c(F)cccc2F)cc2c(c1O)[C@@H]1O[C@H](COC(=O)c3c(F)cccc3F)[C@@H](O)[C@H](O)[C@H]1OC2=O	1.86	1.801	–	–	–	–
COc1c(O)cc2c(c1O)[C@@H]1O[C@H](CO)[C@@H](O)[C@H](O)[C@H]1OC2=O [BERGENIN]	-0.947	-0.555	101	111	102	IC50 (Tumor necrosis factor): 12.5 µM; solubility [7]: > 1000 µg/mL; solubility [8]: 1220 µg/mL (≈ 3.72 mM); logP [9]: -1.06; solubility [10]: 1080 µg/mL (≈ 3.29 mM); IC50 (Interleukin-6): 0.208 µM; solubility [11]: 1290 µg/mL (≈ 3.93 mM)
Nc1ncn([C@@H]2O[C@H](CO)[C@@H](O)[C@H]2O)c(=O)n1 [AZACITIDINE]	–	–	–	–	–	solubility [7]: 89000 µg/mL (≈ 364 mM); logP [9]: -3.1
CCCOc1cc2c(c(OCCC)c1OC)[C@@H]1O[C@H](CO)[C@@H](O)[C@H](O)[C@H]1OC2=O	1.51	1.655	–	–	–	–
